Tests used:
Type in all cases: functional
[1] = test system: HCT-116; test: Growth inhibition of human HCT116 cells
[2] = test system: HCT-15; test: Growth inhibition of human HCT15 cells
[3] = test system: KM12; test: Growth inhibition of human KM12 cells
[4] = test system: SW-620; test: Growth inhibition of human SW620 cells
[5] = test system: SNB-19; test: Growth inhibition of human SNB19 cells
[6] = test system: U-251; test: Growth inhibition of human U251 cells
[7] = test system: LOX IMVI; test: Growth inhibition of human LOXIMVI cells
[8] = test system: Malme-3M; test: Growth inhibition of human MALME-3M cells
[9] = test system: MDA-MB-435; test: Growth inhibition of human MDA-MB-435 cells
[10] = test system: SK-MEL-2; test: Growth inhibition of human SK-MEL-2 cells
[11] = test system: UACC-257; test: Growth inhibition of human UACC257 cells
[12] = test system: UACC-62; test: Growth inhibition of human UACC62 cells
[13] = test system: OVCAR-4; test: Growth inhibition of human OVCAR4 cells
[14] = test system: SK-OV-3; test: Growth inhibition of human SKOV3 cells
[15] = test system: A498; test: Growth inhibition of human A498 cells
[16] = test system: ACHN; test: Growth inhibition of human ACHN cells
[17] = test system: RXF 393; test: Growth inhibition of human RXF393 cells
[18] = test system: SN12C; test: Growth inhibition of human SN12C cells
[19] = test system: T47D; test: Growth inhibition of human T47D cells
[20] = test system: K562; test: Growth inhibition of human K562 cells assessed tumor cell growth at 10^-5 M; design: scale not given: the % may be the effect or the level left
How it was run: (§1)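 NCI 60-human-tumor-cell-line panel screen. Each compound was tested at a single concentration of 10^-5 M, and percent growth of tumor cells was recorded for each cell line. Growth inhibition was expressed from these percent-growth values.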

[21] = test system: A549; test: Growth inhibition of human A549 cells assessed tumor cell growth at 10^-5 M; design: scale not given: the % may be the effect or the level left; how it was run: as §1
[22] = test system: HOP-62; test: Growth inhibition of human HOP62 cells assessed tumor cell growth at 10^-5 M; design: scale not given: the % may be the effect or the level left; how it was run: as §1
[23] = test system: HOP-92; test: Growth inhibition of human HOP92 cells assessed tumor cell growth at 10^-5 M; design: scale not given: the % may be the effect or the level left; how it was run: as §1
[24] = test system: NCI-H23; test: Growth inhibition of human NCI-H23 cells assessed tumor cell growth at 10^-5 M; design: scale not given: the % may be the effect or the level left; how it was run: as §1
[25] = test system: NCI-H322M; test: Growth inhibition of human NCI-H322M cells assessed tumor cell growth at 10^-5 M; design: scale not given: the % may be the effect or the level left; how it was run: as §1
[26] = test system: NCI-H460; test: Growth inhibition of human NCI-H460 cells assessed tumor cell growth at 10^-5 M; design: scale not given: the % may be the effect or the level left; how it was run: as §1
[27] = test system: COLO 205; test: Growth inhibition of human COLO205 cells assessed tumor cell growth at 10^-5 M; design: scale not given: the % may be the effect or the level left; how it was run: as §1
[28] = test system: HCC 2998; test: Growth inhibition of human HCC2998 cells assessed tumor cell growth at 10^-5 M; design: scale not given: the % may be the effect or the level left; how it was run: as §1
[29] = test system: HCT-116; test: Growth inhibition of human HCT116 cells assessed tumor cell growth at 10^-5 M; design: scale not given: the % may be the effect or the level left; how it was run: as §1
[30] = test system: KM12; test: Growth inhibition of human KM12 cells assessed tumor cell growth at 10^-5 M; design: scale not given: the % may be the effect or the level left; how it was run: as §1
[31] = test system: SW-620; test: Growth inhibition of human SW620 cells assessed tumor cell growth at 10^-5 M; design: scale not given: the % may be the effect or the level left
How it was run: (§2)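 Single-dose screen at 10^-5 M across the 60 human tumor cell line panel, run to NCI standards. The value is the percent growth of each cell line in the presence of compound. Compounds active at this dose moved on to five-concentration testing (10^-4 to 10^-8 M).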

[32] = test system: SF-268; test: Growth inhibition of human SF268 cells assessed tumor cell growth at 10^-5 M; design: scale not given: the % may be the effect or the level left; how it was run: as §1
[33] = test system: SF-539; test: Growth inhibition of human SF539 cells assessed tumor cell growth at 10^-5 M; design: scale not given: the % may be the effect or the level left; how it was run: as §1
[34] = test system: LOX IMVI; test: Growth inhibition of human LOXIMVI cells assessed tumor cell growth at 10^-5 M; design: scale not given: the % may be the effect or the level left; how it was run: as §1
[35] = test system: SK-MEL-2; test: Growth inhibition of human SK-MEL-2 cells assessed tumor cell growth at 10^-5 M; design: scale not given: the % may be the effect or the level left; how it was run: as §1
[36] = test system: SK-MEL-28; test: Growth inhibition of human SK-MEL-28 cells assessed tumor cell growth at 10^-5 M; design: scale not given: the % may be the effect or the level left; how it was run: as §1
[37] = test system: UACC-62; test: Growth inhibition of human UACC62 cells assessed tumor cell growth at 10^-5 M; design: scale not given: the % may be the effect or the level left; how it was run: as §2
[38] = test system: IGROV-1; test: Growth inhibition of human IGROV1 cells assessed tumor cell growth at 10^-5 M; design: scale not given: the % may be the effect or the level left; how it was run: as §1
[39] = test system: OVCAR-3; test: Growth inhibition of human OVCAR3 cells assessed tumor cell growth at 10^-5 M; design: scale not given: the % may be the effect or the level left; how it was run: as §1
[40] = test system: OVCAR-4; test: Growth inhibition of human OVCAR4 cells assessed tumor cell growth at 10^-5 M; design: scale not given: the % may be the effect or the level left; how it was run: as §1
[41] = test system: OVCAR-8; test: Growth inhibition of human OVCAR8 cells assessed tumor cell growth at 10^-5 M; design: scale not given: the % may be the effect or the level left; how it was run: as §1
[42] = test system: TK-10; test: Growth inhibition of human TK10 cells assessed tumor cell growth at 10^-5 M; design: scale not given: the % may be the effect or the level left; how it was run: as §2
[43] = test system: PC-3; test: Growth inhibition of human PC3 cells assessed tumor cell growth at 10^-5 M; design: scale not given: the % may be the effect or the level left; how it was run: as §1
[44] = test system: MCF7; test: Growth inhibition of human MCF7 cells assessed tumor cell growth at 10^-5 M; design: scale not given: the % may be the effect or the level left; how it was run: as §1
[45] = test system: T47D; test: Growth inhibition of human T47D cells assessed tumor cell growth at 10^-5 M; design: scale not given: the % may be the effect or the level left; how it was run: as §2
[46] = test system: MDA-MB-468; test: Growth inhibition of human MDA-MB-468 cells assessed tumor cell growth at 10^-5 M; design: scale not given: the % may be the effect or the level left; how it was run: as §1
[47] = test system: HL-60(TB); test: Growth inhibition of human HL-60(TB) cells
[48] = test system: K562; test: Growth inhibition of human K562 cells
[49] = Growth inhibition of human RPMI8266 cells
[50] = test system: SR; test: Growth inhibition of human SR cells
[51] = test system: EKVX; test: Growth inhibition of human EKVX cells
[52] = test system: NCI-H226; test: Growth inhibition of human NCI-H226 cells
[53] = test system: NCI-H23; test: Growth inhibition of human NCI-H23 cells
[54] = test system: NCI-H322M; test: Growth inhibition of human NCI-H322M cells
[55] = test system: NCI-H460; test: Growth inhibition of human NCI-H460 cells
[56] = read-out: LC50 (the source's name)

CC1=NN(c2cccc(Cl)c2)C(=O)/C1=C\C=C\c1ccccc1
GI50 [1]: 1.5 µM | CC50 [1, 56]: 6.1 µM | GI50 [2]: 2.2 µM | CC50 [2, 56]: > 100 µM | GI50 [3]: 1.6 µM | CC50 [3, 56]: 5.8 µM | GI50 [4]: 1.7 µM | CC50 [4, 56]: 6.7 µM | GI50 [5]: 5.6 µM | CC50 [5, 56]: > 100 µM | GI50 [6]: 1.7 µM | CC50 [6, 56]: 23.9 µM | GI50 [7]: 1.4 µM | CC50 [7, 56]: 6.7 µM | GI50 [8]: 2.7 µM | CC50 [8, 56]: > 100 µM | GI50 [9]: 2.5 µM | CC50 [9, 56]: > 100 µM | GI50 [10]: 3.8 µM | CC50 [10, 56]: > 100 µM | GI50 [11]: 2.1 µM | CC50 [11, 56]: > 100 µM | GI50 [12]: 1.7 µM | CC50 [12, 56]: 8.5 µM | GI50 [13]: 3.3 µM | CC50 [13, 56]: > 100 µM | GI50 [14]: 3.2 µM | CC50 [14, 56]: > 100 µM | GI50 [15]: 17.7 µM | CC50 [15, 56]: > 100 µM | GI50 [16]: 1.7 µM | CC50 [16, 56]: 6.1 µM | GI50 [17]: 2.1 µM | CC50 [17, 56]: 7.2 µM | GI50 [18]: 2.4 µM | CC50 [18, 56]: > 100 µM | GI50 [19]: 2.2 µM | CC50 [19, 56]: > 100 µM | Activity [20]: 76.92% | Activity [21]: 94.48% | Activity [22]: 6.78% | Activity [23]: 101.34% | Activity [24]: 26.27% | Activity [25]: 111.8% | Activity [26]: 100.76% | Activity [27]: 11.57% | Activity [28]: 30.87% | Activity [29]: -89.22% | Activity [30]: 16.12% | Activity [31]: 1.26% | Activity [32]: 75.5% | Activity [33]: 21.62% | Activity [34]: -87.87% | Activity [35]: 74.62% | Activity [36]: -76.48% | Activity [37]: 28.21% | Activity [38]: 45.54% | Activity [39]: 103.59% | Activity [40]: -20.79% | Activity [41]: 0.37% | Activity [42]: 44.8% | Activity [43]: 45.45% | Activity [44]: 5.42% | Activity [45]: 41.86% | Activity [46]: 9.96% | GI50 [47]: 3.1 µM | CC50 [47, 56]: > 100 µM | GI50 [48]: 2.8 µM | CC50 [48, 56]: > 100 µM | GI50 [49]: 2.8 µM | CC50 [49, 56]: > 100 µM | GI50 [50]: 2.3 µM | CC50 [50, 56]: > 100 µM | GI50 [51]: 3 µM | CC50 [51, 56]: > 100 µM | GI50 [52]: 2.6 µM | CC50 [52, 56]: 64.5 µM | GI50 [53]: 2.3 µM | LC50 (concentration killing 50% of cells) [53]: > 100 µM | GI50 [54]: 28.1 µM | CC50 [54, 56]: > 100 µM | GI50 [55]: 1.6 µM | CC50 [55, 56]: 6.4 µM
